Experimental data taken from publication PMC4368043 (ACS Chemical Neuroscience, 2014).
“Also recorded” adds a separate entry of the source.

Key:
[1] = Microsomal stability assay; assay type: in vitro ADME; details: mouse, pooled mouse liver microsomes
In short: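 Pooled mouse liver microsomes (1 μg/μL protein) preincubated 10 min at 37 °C with test compound (4 μM final). Started with NADPH (2 mM final) and incubated 1 h at 37 °C with shaking. Zero-time and end samples quenched in 5:1 acetonitrile:water and centrifuged. Indomethacin added as internal standard. Quantified by triple-quadrupole LC-MS/MS in MRM mode; % remaining at 1 h.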

Plasma stability assay = assay type: in vitro ADME; details: male, C57BL/6, mouse
In short: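 Plasma from male C57BL/6 mice, diluted 1:1 with PBS and warmed to 37 °C. Test compound added to 1 μM final and incubated 3 h at 37 °C with shaking. Zero-time and end samples quenched in 5:1 acetonitrile:water and centrifuged. Indomethacin added as internal standard. Quantified by LC-MS/MS in MRM mode; % remaining at 3 h.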

SH-SY5Y cells = experiment: Cell viability assay, thapsigargin as stressor; assay type: cell-based, human; details: 7.5 μM thapsigargin; for EC50: read-out: SH-SY5Y EC50 ± SEM, cytoprotection, dose-response; for cytoprotective activity against thapsigargin-induced cell death (in words): SH-SY5Y cells
In short: (§1)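 Cells plated overnight at 37 °C, 5% CO2 in phenol red-free DMEM with 2% FBS (SH-SY5Y 4 × 10^4, H4 2.5 × 10^3 cells/well). Test compound in dose–response for 2 h, then thapsigargin 7.5 μM final for 18 h at 37 °C. Read by MTS absorbance at 490 nm. Viability % = background-subtracted (cell-free medium) relative to DMSO-only, no-thapsigargin wells. EC50 from dose–response curves. ≥3 repeats, mean ± SEM.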

H4 cells = experiment: Cell viability assay, thapsigargin as stressor; assay type: cell-based, human; details: 7.5 μM thapsigargin; for EC50: read-out: H4 EC50 ± SEM, cytoprotection, dose-response; for cytoprotective activity against thapsigargin-induced cell death (in words): H4 cells
In short: as §1

p38 MAPK [2] = experiment: Immunoblotting of thapsigargin-induced phospho-p38 MAPK in H4 cells; assay type: cell-based, human; details: compound 25 μM and 5 μM 2 h, then 20 μM thapsigargin 1 h, immunoblot
In short: (§2)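 H4 cells, 2.5 × 10^6 per 10 cm dish, grown overnight in phenol red-free DMEM with 2% FBS, then serum-starved 2 h. Test compound at 25 or 5 μM for 2 h, then thapsigargin 20 μM for 1 h. Lysed in RIPA buffer with protease and phosphatase inhibitors; protein measured by BCA. 50 μg run on 4–12% Bis-Tris SDS-PAGE and transferred to PVDF. Probed for phospho-p38, p38, phospho-JNK and JNK; HRP secondaries, ECL detection.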

JNK = experiment: Immunoblotting of thapsigargin-induced phospho-JNK in H4 cells; assay type: cell-based, human; details: compound 25 μM and 5 μM 2 h, then 20 μM thapsigargin 1 h, immunoblot
In short: as §2

p38 MAPK [3] = experiment: Activity of p38 MAPK pathway, H4-CHOP-luciferase reporter cells; assay type: cell-based, human
In short: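 H4 cells stably carrying pFR-Luc and pFA-CHOP plasmids, 1000 cells/well, grown 24 h in 10% FBS DMEM, then switched to phenol red-free DMEM with 2% FBS. Test compound for 1 h at 37 °C (10 μM with thapsigargin or CDDO-IM; 20 μM with MG132; 50 μM with ionomycin). Read by Steady-Glo luminescence. RLU % = background-subtracted (compound-only wells) relative to inducer-only wells. ≥3 repeats, mean ± SEM, one-way ANOVA.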

[4] = test system: panel of 46 receptors, ion channels, and transporters; experiment: NIMH PDSP off-target panel; assay type: binding

Structure (SMILES)	remaining at 1 h, 4 μM [1]	remaining at 3 h, 1 μM (Plasma stability assay)	EC50 (SH-SY5Y cells)	EC50 (H4 cells)	cytoprotective activity against thapsigargin-induced cell death (in words) (SH-SY5Y cells)	also measured
CCN(CC)c1ccc(C2Nc3ccc(C(=O)c4ccccc4)cc3NC3=C2C(=O)CC(C)(C)C3)cc1 (centres unmarked) [4hh, 7-Benzoyl-11-(4-(diethylamino)phenyl)-3,3-dimethyl-2,3,4,5,10,11-hexahydro-1H-dibenzo[b,e][1,4]diazepin-1-one]	7.9 ± 6.3%	≥ 100%			very strong cytoprotective activity	p38 activity (phosphorylation) in response to thapsigargin (p38 MAPK [2]): significantly reduced; JNK activity (phosphorylation) in response to thapsigargin (JNK): significantly reduced; p38 activation initiated by CDDO-IM (CHOP-luciferase RLU) (p38 MAPK [3]; 10 μM compound 1 h, CDDO-IM 600 nM 18 h): reduced p38 activation; p38 activation initiated by thapsigargin (CHOP-luciferase RLU) (p38 MAPK [3]; 10 μM compound 1 h, thapsigargin 20 nM 18 h): reduced p38 activation; p38 activity stimulated by MG132 (CHOP-luciferase RLU) (p38 MAPK [3]; 20 μM compound 1 h, MG132 740 nM 18 h): had no effect; p38 activation initiated by ionomycin (CHOP-luciferase RLU) (p38 MAPK [3]; 50 μM compound 1 h, ionomycin 120 nM 18 h): reduced p38 activation; calcium regulator-induced p38 MAPK activation (p38 MAPK [3]; H4-CHOP-luciferase reporter cells, inducers that disrupt calcium homeostasis): moderate inhibition; also recorded: inhibits; off-target interactions in PDSP panel [4]: No significant off-target interactions were detected
CCCCN(CCCC)c1ccc(C2Nc3ccc(Br)cc3NC3=C2C(=O)CC(C)(C)C3)cc1 (centres unmarked) [4w, 7-Bromo-11-(4-(dibutylamino)phenyl)-3,3-dimethyl-2,3,4,5,10,11-hexahydro-1H-dibenzo [b,e][1,4]diazepin-1-one]				13.1 ± 2.53 µM	but not in SH-SY5Y cells	
CC1(C)CC(=O)C2=C(C1)Nc1cc(C(=O)c3ccccc3)ccc1NC2c1ccsc1 (centres unmarked) [4mm, 7-Benzoyl-3,3-dimethyl-11-(thiophen-3-yl)-2,3,4,5,10,11-hexahydro-1H-dibenzo[b,e] [1,4]diazepin-1-one]					devoid of cytoprotective activity; also recorded: does not	cytoprotective activity against thapsigargin-induced cell death (in words) (H4 cells): devoid of cytoprotective activity; p38 activity (phosphorylation) in response to thapsigargin (p38 MAPK [2]): had no effect; JNK activity (phosphorylation) in response to thapsigargin (JNK): had no effect
CC1(C)CC(=O)C2=C(C1)Nc1cc(C(=O)c3ccccc3)ccc1NC2c1ccc(O)cc1 (centres unmarked) [4ll, 7-Benzoyl-11-(4-hydroxyphenyl)-3,3-dimethyl-2,3,4,5,10,11-hexahydro-1H-dibenzo[b,e] [1,4]diazepin-1-one]					devoid of cytoprotective activity	cytoprotective activity against thapsigargin-induced cell death (in words) (H4 cells): devoid of cytoprotective activity
CN(C)c1ccc(C2Nc3ccc(Br)cc3NC3=C2C(=O)CC(C)(C)C3)cc1 (centres unmarked) [4s, 7-Bromo-11-(4-(dimethylamino)phenyl)-3,3-dimethyl-2,3,4,5,10,11-hexahydro-1H-dibenzo [b,e][1,4]diazepin-1-one]				12.9 ± 0.92 µM		

Further lines, with some results ahead:

remaining at 1 h, 4 μM [1]	remaining at 3 h, 1 μM (Plasma stability assay)	EC50 (SH-SY5Y cells)	Structure (SMILES)	EC50 (H4 cells)	cytoprotective activity against thapsigargin-induced cell death (in words) (SH-SY5Y cells)	also measured
1.8 ± 2.1%	97.9 ± 5.7%		CCN(CC)c1ccc(C2Nc3ccc(-c4ccccc4)cc3NC3=C2C(=O)CC(C)(C)C3)cc1 (centres unmarked) [4y, 11-(4-(Diethylamino)phenyl)-3,3-dimethyl-7-phenyl-2,3,4,5,10,11-hexahydro-1H-dibenzo [b,e][1,4]diazepin-1-one]			
0.1 ± 0.1%	≥ 100%	14.6 ± 1.61 µM	CC1(C)CC(=O)C2=C(C1)Nc1cc(Br)ccc1NC2c1ccc(N2CCCC2)cc1 (centres unmarked) [4t, 7-Bromo-3,3-dimethyl-11-(4-(pyrrolidin-1-yl)phenyl)-2,3,4,5,10,11-hexahydro-1H-dibenzo [b,e][1,4]diazepin-1-one]			
4.7 ± 1.7%	≥ 100%	16 ± 0.82 µM	CC1(C)CC(=O)C2=C(C1)Nc1cc(C(F)(F)F)ccc1NC2c1ccc(N2CCCCC2)cc1 (centres unmarked) [4ff, 3,3-Dimethyl-11-(4-(piperidin-1-yl)phenyl)-7-(trifluoromethyl)-2,3,4,5,10,11-hexahydro-1H-dibenzo[b,e][1,4]diazepin-1-one]	19.5 ± 2.15 µM		
12.9 ± 1.6%	≥ 100%		CC1(C)CC(=O)C2=C(C1)Nc1cc(C(=O)c3ccccc3)ccc1NC2c1ccc(N2CCCCC2)cc1 (centres unmarked) [4jj, 7-Benzoyl-3,3-dimethyl-11-(4-(piperidin-1-yl)phenyl)-2,3,4,5,10,11-hexahydro-1H-dibenzo[b,e][1,4]diazepin-1-one]			
1.8 ± 0.4%	98.8 ± 3.7%	14 ± 0.18 µM	CC1(C)CC(=O)C2=C(C1)Nc1cc(C(F)(F)F)ccc1NC2c1ccc(N2CCCC2)cc1 (centres unmarked) [4ee, 3,3-Dimethyl-11-(4-(pyrrolidin-1-yl)phenyl)-7-(trifluoromethyl)-2,3,4,5,10,11-hexahydro-1H-dibenzo[b,e][1,4]diazepin-1-one]	18.8 ± 2.77 µM		
